Experimental data published in ChEMBL document CHEMBL4118097, “Selective Inhibitors of Dual Leucine Zipper Kinase (DLK, MAP3K12) with Activity in a Model of Alzheimer's Disease” (J Med Chem, 2017).

How the values were obtained:
[1] = biological target: Tyrosine-protein kinase ABL1 (Homo sapiens) (UniProt P00519); assay: Inhibition of recombinant GST/His-tagged human Abl (118 to 535 residues) at 1 uM by FRET assay relative to control
How it was run: (§1)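 Single-point screen at 1 μM compound in a 220-kinase panel run by Life Technologies (SelectScreen). Z′-LYTE format: phosphorylation of a labeled peptide substrate read by FRET. Values are reported as percent inhibition.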

[2] = biological target: Fibroblast growth factor receptor 4 (Homo sapiens) (UniProt P22455); assay: Inhibition of recombinant His-tagged human FGFR4 cytoplasmic domain expressed in baculovirus expression system at 1 uM by FRET assay relative to control; how it was run: as §1
[3] = biological target: Serine/threonine-protein kinase 33 (Homo sapiens) (UniProt Q9BYT3); assay: Inhibition of recombinant full length His-tagged human STK33 expressed in baculovirus expression system at 1 uM by FRET assay relative to control
Sequence of Serine/threonine-protein kinase 33 (Homo sapiens) (Q9BYT3 whole entry, looked up): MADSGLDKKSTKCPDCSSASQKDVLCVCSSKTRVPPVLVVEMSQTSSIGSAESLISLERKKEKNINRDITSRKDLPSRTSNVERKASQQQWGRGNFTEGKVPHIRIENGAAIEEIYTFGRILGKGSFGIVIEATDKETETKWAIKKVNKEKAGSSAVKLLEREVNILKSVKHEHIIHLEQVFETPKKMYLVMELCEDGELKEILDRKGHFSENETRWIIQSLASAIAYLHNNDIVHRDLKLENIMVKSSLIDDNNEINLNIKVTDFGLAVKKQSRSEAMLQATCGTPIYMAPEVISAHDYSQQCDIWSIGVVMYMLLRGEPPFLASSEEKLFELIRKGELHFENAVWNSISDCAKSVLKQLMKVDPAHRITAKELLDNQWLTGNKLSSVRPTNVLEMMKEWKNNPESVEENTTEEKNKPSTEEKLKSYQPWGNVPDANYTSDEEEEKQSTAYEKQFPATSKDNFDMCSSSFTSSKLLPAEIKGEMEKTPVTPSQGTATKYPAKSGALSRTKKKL

[4] = biological target: Calcium/calmodulin-dependent protein kinase kinase 1 (Homo sapiens) (UniProt Q8N5S9); assay: Inhibition of recombinant full length His-tagged human CAMKK1 expressed in baculovirus expression system at 1 uM by FRET assay relative to control
Sequence of Calcium/calmodulin-dependent protein kinase kinase 1 (Homo sapiens) (Q8N5S9 whole entry, looked up, the tested form may be a part): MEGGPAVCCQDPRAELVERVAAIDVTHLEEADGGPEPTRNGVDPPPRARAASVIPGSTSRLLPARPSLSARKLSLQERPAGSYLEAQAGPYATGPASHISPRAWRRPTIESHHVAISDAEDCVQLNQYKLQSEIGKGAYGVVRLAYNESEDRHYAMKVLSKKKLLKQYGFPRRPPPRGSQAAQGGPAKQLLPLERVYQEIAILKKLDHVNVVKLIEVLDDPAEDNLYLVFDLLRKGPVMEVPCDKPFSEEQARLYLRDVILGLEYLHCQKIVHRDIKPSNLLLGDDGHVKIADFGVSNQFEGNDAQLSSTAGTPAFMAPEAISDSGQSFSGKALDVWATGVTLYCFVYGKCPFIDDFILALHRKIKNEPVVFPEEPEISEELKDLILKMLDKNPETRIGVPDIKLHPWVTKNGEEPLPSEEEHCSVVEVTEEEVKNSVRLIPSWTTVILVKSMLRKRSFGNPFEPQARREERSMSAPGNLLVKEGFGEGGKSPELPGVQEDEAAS

[5] = biological target: Bone morphogenetic protein receptor type-1A (Homo sapiens) (UniProt P36894); assay: Inhibition of recombinant full length N-terminal GST-tagged human BMPR1A catalytic domain expressed in insect cells at 1 uM by FRET assay relative to control
Sequence of Bone morphogenetic protein receptor type-1A (Homo sapiens) (P36894 whole entry, the tested form may be a part): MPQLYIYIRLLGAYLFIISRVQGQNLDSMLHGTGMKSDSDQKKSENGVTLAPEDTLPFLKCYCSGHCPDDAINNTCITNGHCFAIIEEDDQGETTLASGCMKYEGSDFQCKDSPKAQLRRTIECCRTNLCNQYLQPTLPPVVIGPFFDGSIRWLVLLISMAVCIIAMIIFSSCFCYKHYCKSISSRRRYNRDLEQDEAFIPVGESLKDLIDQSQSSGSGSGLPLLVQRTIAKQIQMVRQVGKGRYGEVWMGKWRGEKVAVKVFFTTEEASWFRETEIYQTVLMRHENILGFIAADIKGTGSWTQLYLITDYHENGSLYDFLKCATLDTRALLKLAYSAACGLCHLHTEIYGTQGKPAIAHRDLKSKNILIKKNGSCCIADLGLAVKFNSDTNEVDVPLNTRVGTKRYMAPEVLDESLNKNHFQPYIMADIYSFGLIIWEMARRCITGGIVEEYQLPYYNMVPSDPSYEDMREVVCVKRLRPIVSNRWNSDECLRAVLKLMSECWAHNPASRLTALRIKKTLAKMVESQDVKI

[6] = biological target: Homeodomain-interacting protein kinase 2 (Homo sapiens) (UniProt Q9H2X6); assay: Inhibition of recombinant GST-tagged human HIPK2 catalytic domain expressed in baculovirus expression system at 1 uM by FRET relative to control; how it was run: as §1
[7] = biological target: Adrenergic receptor alpha-1 (Homo sapiens) (UniProt P35348+P25100+P35368); assay: Binding affinity to alpha1 adrenergic receptor (unknown origin) at 10 uM relative to control; format: protein assay
How it was run: (§2)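 Broad radioligand-binding and enzyme screening panel covering 42 targets (biogenic amine and neuropeptide receptors, ion channels, neurotransmitter transporters, acetylcholinesterase). Single test concentration of 10 μM. Results expressed as binding relative to control, with a hit defined as >50% of control.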

[8] = biological target: Tyrosine-protein kinase receptor UFO (Homo sapiens) (UniProt P30530); assay: Inhibition of recombinant His-tagged human AXL (473 to end residues) cytoplasmic domain expressed in insect cells at 1 uM by FRET assay relative to control; how it was run: as §1
Sequence of Tyrosine-protein kinase receptor UFO (Homo sapiens) (P30530 whole entry, the tested form may be a part): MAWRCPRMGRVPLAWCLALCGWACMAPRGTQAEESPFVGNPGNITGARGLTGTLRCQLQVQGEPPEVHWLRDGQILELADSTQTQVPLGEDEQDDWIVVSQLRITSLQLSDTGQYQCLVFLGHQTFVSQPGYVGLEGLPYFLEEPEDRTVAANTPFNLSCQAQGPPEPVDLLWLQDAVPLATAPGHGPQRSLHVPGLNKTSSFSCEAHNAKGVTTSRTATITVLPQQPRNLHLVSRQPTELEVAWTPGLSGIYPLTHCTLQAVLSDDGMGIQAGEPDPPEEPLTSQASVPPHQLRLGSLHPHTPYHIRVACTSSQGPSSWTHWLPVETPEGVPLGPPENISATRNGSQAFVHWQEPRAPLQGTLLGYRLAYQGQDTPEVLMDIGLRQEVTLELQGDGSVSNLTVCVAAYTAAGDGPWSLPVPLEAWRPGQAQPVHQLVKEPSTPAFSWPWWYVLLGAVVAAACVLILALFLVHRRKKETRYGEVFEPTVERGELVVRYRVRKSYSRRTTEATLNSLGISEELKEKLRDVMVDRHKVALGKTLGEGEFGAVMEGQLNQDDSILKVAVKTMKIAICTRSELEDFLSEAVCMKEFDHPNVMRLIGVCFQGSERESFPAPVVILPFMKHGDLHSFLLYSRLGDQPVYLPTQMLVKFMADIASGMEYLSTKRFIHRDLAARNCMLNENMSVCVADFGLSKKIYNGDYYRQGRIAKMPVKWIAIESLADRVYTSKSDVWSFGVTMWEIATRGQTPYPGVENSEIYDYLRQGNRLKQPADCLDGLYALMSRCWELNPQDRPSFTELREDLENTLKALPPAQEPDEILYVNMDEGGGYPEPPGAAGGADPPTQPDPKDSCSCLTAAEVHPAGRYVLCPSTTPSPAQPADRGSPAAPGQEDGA

[9] = biological target: Serine/threonine-protein kinase MARK1 (Homo sapiens) (UniProt Q9P0L2); assay: Inhibition of recombinant full Length GST-tagged human MARK1 expressed in baculovirus expression system at 1 uM by FRET assay relative to control
How it was run: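 Single-concentration screen at 1 μM in Life Technologies SelectScreen, across a 220-kinase panel. Z′-LYTE format measures phosphorylation of a labeled peptide by FRET. Results are reported as percent inhibition.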

[10] = biological target: Casein kinase I isoform alpha (Homo sapiens) (UniProt P48729); assay: Inhibition of CK1alpha1 (unknown origin) at 1 uM by FRET assay relative to control
Sequence of Casein kinase I isoform alpha (Homo sapiens) (P48729 2-337 limits assumed): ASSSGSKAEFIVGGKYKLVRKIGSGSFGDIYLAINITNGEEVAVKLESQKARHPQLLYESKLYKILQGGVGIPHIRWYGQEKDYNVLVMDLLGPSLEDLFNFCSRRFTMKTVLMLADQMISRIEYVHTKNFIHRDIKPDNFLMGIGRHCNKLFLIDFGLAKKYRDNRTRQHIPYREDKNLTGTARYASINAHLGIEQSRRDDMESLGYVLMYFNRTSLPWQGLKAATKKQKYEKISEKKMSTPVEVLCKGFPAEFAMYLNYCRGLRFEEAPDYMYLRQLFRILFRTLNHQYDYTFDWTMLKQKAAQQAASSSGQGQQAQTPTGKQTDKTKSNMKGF

[11] = biological target: Mitogen-activated protein kinase 1 (Homo sapiens) (UniProt P28482); assay: Inhibition of recombinant GST-tagged human ERK2 expressed in Escherichia coli at 1 uM by FRET assay relative to control; how it was run: as §1
[12] = biological target: Sodium-dependent noradrenaline transporter (Homo sapiens) (UniProt P23975); assay: Binding affinity to recombinant human norepinephrine transporter at 10 uM relative to control; how it was run: as §2
Sequence of Sodium-dependent noradrenaline transporter (Homo sapiens) (P23975 whole entry): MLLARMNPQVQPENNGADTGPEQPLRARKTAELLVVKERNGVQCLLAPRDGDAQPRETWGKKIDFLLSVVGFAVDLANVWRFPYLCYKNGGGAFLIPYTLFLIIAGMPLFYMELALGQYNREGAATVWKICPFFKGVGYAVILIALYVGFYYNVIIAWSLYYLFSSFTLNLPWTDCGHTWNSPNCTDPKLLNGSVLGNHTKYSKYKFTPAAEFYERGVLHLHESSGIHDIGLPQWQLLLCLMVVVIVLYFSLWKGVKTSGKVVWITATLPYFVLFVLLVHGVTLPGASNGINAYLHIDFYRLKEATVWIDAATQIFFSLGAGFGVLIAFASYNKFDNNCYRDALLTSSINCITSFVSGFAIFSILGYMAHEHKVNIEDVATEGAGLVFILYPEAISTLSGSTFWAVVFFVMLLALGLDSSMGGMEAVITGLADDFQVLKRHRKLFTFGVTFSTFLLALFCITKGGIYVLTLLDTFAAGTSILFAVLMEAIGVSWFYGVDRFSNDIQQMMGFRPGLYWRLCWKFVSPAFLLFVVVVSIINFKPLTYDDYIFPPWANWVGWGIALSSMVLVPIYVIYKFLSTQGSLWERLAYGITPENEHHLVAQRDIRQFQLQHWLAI

[13] = biological target: T1, Mitogen-activated protein kinase kinase kinase 12 (Homo sapiens, UniProt Q12852); assay: Inhibition of doxycycline inducible human DLK transfected in HEK293 cells assessed as JNK phosphorylation after […] by Hoechst-33342 staining-based assay; format: cell-based
T1 sequence (Q12852 whole entry): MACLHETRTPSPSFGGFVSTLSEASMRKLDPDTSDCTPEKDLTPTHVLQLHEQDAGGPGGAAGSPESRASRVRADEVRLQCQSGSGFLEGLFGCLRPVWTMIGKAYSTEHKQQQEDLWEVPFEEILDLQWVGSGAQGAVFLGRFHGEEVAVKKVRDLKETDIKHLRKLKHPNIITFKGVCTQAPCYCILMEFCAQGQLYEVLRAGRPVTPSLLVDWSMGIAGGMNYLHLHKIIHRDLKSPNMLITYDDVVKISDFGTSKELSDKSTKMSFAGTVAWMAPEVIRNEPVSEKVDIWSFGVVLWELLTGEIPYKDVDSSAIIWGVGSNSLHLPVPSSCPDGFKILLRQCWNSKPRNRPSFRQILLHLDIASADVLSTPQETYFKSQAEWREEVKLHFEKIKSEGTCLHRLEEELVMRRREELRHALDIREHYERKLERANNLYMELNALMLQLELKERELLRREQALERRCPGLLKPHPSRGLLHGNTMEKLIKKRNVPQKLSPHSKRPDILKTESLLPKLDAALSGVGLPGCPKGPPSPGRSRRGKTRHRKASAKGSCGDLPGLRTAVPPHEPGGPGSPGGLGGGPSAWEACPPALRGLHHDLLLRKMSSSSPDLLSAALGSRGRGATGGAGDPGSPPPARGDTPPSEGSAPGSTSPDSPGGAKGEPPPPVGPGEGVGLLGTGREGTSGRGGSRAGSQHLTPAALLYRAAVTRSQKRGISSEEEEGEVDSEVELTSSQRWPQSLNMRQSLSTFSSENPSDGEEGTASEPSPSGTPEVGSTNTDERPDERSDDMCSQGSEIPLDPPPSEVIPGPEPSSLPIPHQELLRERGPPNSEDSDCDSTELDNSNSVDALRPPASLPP

[14] = biological target: CDK7/Cyclin H/MNAT1 (Homo sapiens) (UniProt P51946+P50613+P51948); assay: Inhibition of recombinant full length His-tagged human CDK7/cyclin H/MNAT1 expressed in baculovirus expression system at 1 uM by FRET assay relative to control
[15] = biological target: Gamma-aminobutyric acid type B receptor subunit 1 (Homo sapiens) (UniProt Q9UBS5); assay: Binding affinity to GABA-B1b (unknown origin) at 10 uM relative to control; how it was run: as §2
[16] = biological target: High affinity nerve growth factor receptor (Homo sapiens, UniProt P04629); assay: Inhibition of recombinant His-tagged human TrkA cytoplasmic domain (441 to 796 residues) expressed in baculovirus expression system by FRET assay
Sequence of High affinity nerve growth factor receptor (P04629 whole entry, the tested form may be a part): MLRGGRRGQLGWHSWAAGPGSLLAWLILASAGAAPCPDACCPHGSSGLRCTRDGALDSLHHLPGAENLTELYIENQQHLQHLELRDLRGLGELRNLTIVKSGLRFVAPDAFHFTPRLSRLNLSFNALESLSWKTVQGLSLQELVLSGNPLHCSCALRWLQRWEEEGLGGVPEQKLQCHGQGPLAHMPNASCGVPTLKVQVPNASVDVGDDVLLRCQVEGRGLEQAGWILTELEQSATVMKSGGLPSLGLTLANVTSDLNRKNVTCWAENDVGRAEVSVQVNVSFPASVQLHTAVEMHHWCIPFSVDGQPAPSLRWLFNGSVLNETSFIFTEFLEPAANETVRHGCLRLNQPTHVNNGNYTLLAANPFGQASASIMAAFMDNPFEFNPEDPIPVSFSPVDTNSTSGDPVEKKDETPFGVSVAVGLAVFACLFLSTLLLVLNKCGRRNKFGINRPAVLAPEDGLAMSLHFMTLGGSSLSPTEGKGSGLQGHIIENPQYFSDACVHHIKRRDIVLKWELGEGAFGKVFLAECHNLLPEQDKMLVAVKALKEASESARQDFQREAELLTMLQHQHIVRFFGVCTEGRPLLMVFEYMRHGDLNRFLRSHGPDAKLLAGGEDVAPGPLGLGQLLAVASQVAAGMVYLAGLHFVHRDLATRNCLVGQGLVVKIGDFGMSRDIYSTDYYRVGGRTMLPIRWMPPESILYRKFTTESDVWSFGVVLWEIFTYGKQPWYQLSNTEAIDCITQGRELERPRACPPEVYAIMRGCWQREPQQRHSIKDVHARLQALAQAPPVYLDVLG

[17] = biological target: Acetylcholinesterase (Homo sapiens) (UniProt P22303); assay: Binding affinity to acetylcholinesterase (unknown origin) at 10 uM relative to control; how it was run: as §2
Sequence of Acetylcholinesterase (Homo sapiens) (P22303 whole entry): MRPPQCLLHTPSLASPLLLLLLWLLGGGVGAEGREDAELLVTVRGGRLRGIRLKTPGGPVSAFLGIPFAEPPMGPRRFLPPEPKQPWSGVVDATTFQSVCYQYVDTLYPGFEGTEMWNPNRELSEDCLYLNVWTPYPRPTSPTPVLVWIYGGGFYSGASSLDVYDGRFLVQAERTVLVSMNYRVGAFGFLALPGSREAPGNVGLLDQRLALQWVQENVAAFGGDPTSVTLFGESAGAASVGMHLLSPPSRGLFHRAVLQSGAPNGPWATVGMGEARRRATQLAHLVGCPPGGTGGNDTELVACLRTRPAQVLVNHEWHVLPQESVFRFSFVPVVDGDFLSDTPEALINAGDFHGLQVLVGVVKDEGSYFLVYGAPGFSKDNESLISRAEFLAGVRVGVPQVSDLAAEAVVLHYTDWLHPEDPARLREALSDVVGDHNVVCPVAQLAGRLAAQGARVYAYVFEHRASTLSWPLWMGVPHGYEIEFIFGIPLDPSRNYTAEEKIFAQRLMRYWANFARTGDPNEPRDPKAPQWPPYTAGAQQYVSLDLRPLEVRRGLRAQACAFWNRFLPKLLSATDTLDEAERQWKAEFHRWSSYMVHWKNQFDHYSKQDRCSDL

[18] = biological target: Serine/threonine-protein kinase MRCK alpha (Homo sapiens) (UniProt Q5VT25); assay: Inhibition of recombinant His-tagged human MRCKalpha expressed in baculovirus at 1 uM by FRET assay relative to control; how it was run: as §1
[19] = biological target: Serine/threonine-protein kinase Nek6 (Homo sapiens) (UniProt Q9HC98); assay: Inhibition of recombinant GST-tagged human NEK6 catalytic domain expressed in baculovirus expression system at 1 uM by FRET assay relative to control; how it was run: as §1
[20] = biological target: NUAK family SNF1-like kinase 1 (Homo sapiens) (UniProt O60285); assay: Inhibition of recombinant full length His-tagged human ARK5 expressed in baculovirus expression system at 1 uM by FRET assay relative to control

Nc1ncc(-c2cc([C@H]3[C@@H]4CN(C5COC5)C[C@@H]43)n(CC3CC3)n2)cc1C(F)(F)F
inhibition [1]: 14.9% | inhibition [2]: 6.3% | inhibition [3]: 2.8% | inhibition [4]: -0.3% | inhibition [5]: 1.5% | inhibition [6]: 14.9% | Activity [7]: > 50% | inhibition [8]: 57.4% | inhibition [9]: 12.1% | inhibition [10]: 1.1% | inhibition [11]: 6.3% | Activity [12]: > 50% | IC50 [13]: 0.144 µM | inhibition [14]: 15.7% | Activity [15]: > 50% | IC50 [16]: 0.383 µM | Activity [17]: > 50% | inhibition [18]: 4.3% | inhibition [19]: 0.3% | inhibition [20]: 29.1%

CC(C)n1nc(-c2cnc(N)c(OC(F)(F)F)c2)cc1[C@H]1[C@@H]2CN(C3COC3)C[C@@H]21
inhibition [1]: 10.9% | inhibition [2]: 1.2% | inhibition [3]: 2.4% | inhibition [4]: -7.5% | inhibition [5]: -2.3% | inhibition [6]: 18% | Activity [7]: > 50% | inhibition [8]: 40.7% | inhibition [9]: 11.4% | inhibition [10]: -0.3% | inhibition [11]: 5.2% | Activity [12]: > 50% | IC50 [13]: 0.195 µM | inhibition [14]: 28.6% | Activity [15]: > 50% | IC50 [16]: 1.55 µM | Activity [17]: > 50% | inhibition [18]: 0.4% | inhibition [19]: 5.1% | inhibition [20]: 30.1%
